Converted amounts (≈) assume the structure as drawn.
Legend:
[1] = tested on: Talaromyces marneffei; test: Antifungal activity against Penicillium marneffei after 3 to 4 days by disc diffusion method; assay type: functional
[2] = tested on: Trichophyton mentagrophytes; test: Antifungal activity against Trichophyton mentagrophytes after 3 to 4 days by disc diffusion method; assay type: functional
[3] = tested on: Aspergillus flavus; test: Antifungal activity against Aspergillus flavus NCIM 524 after 3 to 4 days; assay type: functional
[4] = tested on: Aspergillus fumigatus; test: Antifungal activity against Aspergillus fumigatus NCIM 902 after 3 to 4 days; assay type: functional
In short: (§1)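 Compounds were dissolved in DMSO and tested by serial plate dilution. Activity was read as the diameter of the inhibition zone, with ciclopiroxolamine as the reference standard. Penicillium marneffei and Trichophyton mentagrophytes were recultured isolates.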

[5] = tested on: Talaromyces marneffei; test: Antifungal activity against Penicillium marneffei after 3 to 4 days; assay type: functional
[6] = tested on: Trichophyton mentagrophytes; test: Antifungal activity against Trichophyton mentagrophytes after 3 to 4 days; assay type: functional; in short: as §1
[7] = tested on: NCI-H460; test: Cytotoxicity against human NCI-H460 cells at 10 uM after 48 hrs by WST-1 assay; assay type: functional
In short: (§2)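 Cells from ATCC, grown in DMEM with 10% heat-inactivated FBS at 37 °C in humidified 5% CO2. Log-phase cells seeded at 5 × 10^3 cells/well and left to recover overnight, then exposed to varying compound concentrations for 48 h. Controls received medium with 0.2% DMSO vehicle. CCK-8 ([…]) reagent added at 5 µL/well for 2 h, then absorbance read.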

[8] = tested on: HCT-116; test: Cytotoxicity against human HCT116 cells at 10 uM after 48 hrs by WST-1 assay; assay type: functional
In short: (§3)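 Cells from ATCC were grown in DMEM with 10% heat-inactivated FBS at 37 °C in 5% CO2. Log-phase cells were seeded at 5 × 10^3 per well and left to recover overnight. They were then exposed to a range of compound concentrations for 48 h, with 0.2% DMSO as the vehicle control. CCK-8 (WST) reagent was added for 2 h and absorbance was measured.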

[9] = tested on: ACHN; test: Cytotoxicity against human ACHN cells at 10 uM after 48 hrs by WST-1 assay; assay type: functional; in short: as §3
[10] = tested on: Calu-1; test: Cytotoxicity against human Calu1 cells at 10 uM after 48 hrs by WST-1 assay; assay type: functional; in short: as §3
[11] = tested on: PANC-1; test: Cytotoxicity against human PANC1 cells at 10 uM after 48 hrs by WST-1 assay; assay type: functional; in short: as §2
[12] = tested on: Escherichia coli; test: Antibacterial activity against Escherichia coli ATCC 25922 after 24 hrs by disc diffusion method; assay type: functional
In short: (§4)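 Disc diffusion susceptibility test. The Klebsiella pneumoniae strain was a recultured isolate, not an ATCC stock.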

[13] = tested on: Staphylococcus aureus; test: Antibacterial activity against Staphylococcus aureus ATCC 25923 after 24 hrs by disc diffusion method; assay type: functional; in short: as §4
[14] = tested on: Pseudomonas aeruginosa; test: Antibacterial activity against Pseudomonas aeruginosa ATCC 27853 after 24 hrs by disc diffusion method; assay type: functional; in short: as §4
[15] = tested on: Klebsiella pneumoniae; test: Antibacterial activity against Klebsiella pneumoniae after 24 hrs by disc diffusion method; assay type: functional; in short: as §4
[16] = tested on: Escherichia coli; test: Antibacterial activity against Escherichia coli ATCC 25922 after 24 hrs; assay type: functional; conditions: ATCC 25922, 24 h
[17] = tested on: Staphylococcus aureus; test: Antibacterial activity against Staphylococcus aureus ATCC 25923 after 24 hrs; assay type: functional; conditions: ATCC 25923, 24 h
[18] = tested on: Pseudomonas aeruginosa; test: Antibacterial activity against Pseudomonas aeruginosa ATCC 27853 after 24 hrs; assay type: functional; conditions: ATCC 27853, 24 h
[19] = tested on: Klebsiella pneumoniae; test: Antibacterial activity against Klebsiella pneumoniae after 24 hrs; assay type: functional
[20] = tested on: Aspergillus fumigatus; test: Antifungal activity against Aspergillus fumigatus NCIM 902 after 3 to 4 days by disc diffusion method; assay type: functional
[21] = tested on: Aspergillus flavus; test: Antifungal activity against Aspergillus flavus NCIM 524 after 3 to 4 days by serial plate dilution method

Question: With `CCOC(=O)CC(=O)c1nccc2ccccc12` as the compound, how does the “inhibition zone (IZ)” value [1] read?
Answer: The value was 18 mm.

Question: And the “inhibition zone (IZ)” value [2]?
Answer: Its value is 17 mm.

Question: And the MIC [3]?
Answer: Its MIC is 12.5 µg/mL (≈ 51.4 µM).

Question: And the MIC [4]?
Answer: Its MIC is 12.5 µg/mL (≈ 51.4 µM).

Question: What about the MIC [5] of the same compound?
Answer: Its MIC is 12.5 µg/mL (≈ 51.4 µM).

Question: What about the MIC [6] of the same compound?
Answer: The MIC was 12.5 µg/mL (≈ 51.4 µM).

Question: And the Activity [7]?
Answer: The Activity was 34%.

Question: What about the Activity [8] of the same compound?
Answer: The Activity was 26%.

Question: What about the Activity [9] of the same compound?
Answer: Its Activity is 30%.

Question: And the Activity [10]?
Answer: The Activity was 30%.

Question: What about the Activity [11] of the same compound?
Answer: The Activity was 35%.

Question: What about the “inhibition zone (IZ)” value [12] of the same compound?
Answer: The value was 19 mm.

Question: And the “inhibition zone (IZ)” value [13]?
Answer: The value was 22 mm.

Question: And the “inhibition zone (IZ)” value [14]?
Answer: Its value is 20 mm.

Question: What about the “inhibition zone (IZ)” value [15] of the same compound?
Answer: Its value is 22 mm.

Question: What about the MIC [16] of the same compound?
Answer: Its MIC is 6.25 µg/mL (≈ 25.7 µM).

Question: What about the MIC [17] of the same compound?
Answer: Its MIC is 6.25 µg/mL (≈ 25.7 µM).

Question: And the MIC [18]?
Answer: Its MIC is 6.25 µg/mL (≈ 25.7 µM).

Question: And the MIC [19]?
Answer: Its MIC is 6.25 µg/mL (≈ 25.7 µM).

Question: What about the “inhibition zone (IZ)” value [20] of the same compound?
Answer: The value was 18 mm.

Question: What about the “inhibition zone (IZ)” value [21] of the same compound?
Answer: Its value is 15 mm.

Reference: ChEMBL document CHEMBL2034859, “Simple, fast and efficient synthesis of β-keto esters from the esters of heteroaryl compounds, its antimicrobial study and cytotoxicity towards various cancer cell lines” (Bioorg Med Chem Lett, 2012)
